In PubChem BioAssay AID743061 (The Scripps Research Institute Molecular Screening Center, 2013):

Target: Methionine--tRNA ligase, mitochondrial (Homo sapiens) (UniProt Q96GW9)
Assay: human mtMetRS tRNA charging inhibition – biochemical, radioactivity, round 1, selectivity assay for T. brucei MetRS inhibitor project, late-stage follow-up (AID 743061);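 also: 0% = DMSO with full reaction and 100% = DMSO wells lacking tRNA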
Details: recombinant human mtMetRS, [3H]Met tRNA charging, at 1 µM, stronger effect = higher value
Procedure, shortened: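 System: recombinant human mitochondrial methionyl-tRNA synthetase (MetRS); Buffer or medium: pH 8.0 reaction buffer containing 2.5 mM ATP; Controls: high DMSO, low without tRNA; Reagent: [3H]Met 240 nM plus bulk E. coli tRNA; Schedule: 15 min preincubation, 1 h reaction, room temperature; Measured by: scintillation counts of TCA-precipitated charged tRNA on filters.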

SMILES	inhibition [%]
CC(C)c1nc2ccc(C(=O)N(C)CCc3nc4ccc(F)cc4[nH]3)cc2o1	-1.54
CCN(CC)C(=O)C(=O)c1cn(CC(=O)N2CCCc3ccccc32)c2ccccc12	-14.3
O=C1[C@@H]2Cc3c([nH]c4ccccc34)C(c3cccc([N+](=O)[O-])c3)N2C(=O)CN1CCCO (stereo not given in full)	-17.4
CCN(CC)C(=O)C(=O)c1cn(CC(=O)Nc2cccc(C(F)(F)F)c2)c2ccccc12	-0.41
CC(=O)c1ccc(N2CCN(C(=O)CCCn3c(=O)[nH]c4ccc(Br)cc4c3=O)CC2)cc1	-14.1
O=C(CSC1CC(=O)N(c2cccc(Cl)c2)C1=O)Nc1ccc(Br)cc1 (stereo not given)	-12.3
O=C(Cn1cc(C(=O)COc2ccccc2)c2ccccc21)Nc1cccc(C(F)(F)F)c1	-22.6
Cc1ccc(C(=O)NCCc2nc3ccccc3[nH]2)cc1[N+](=O)[O-]	0.93
Clc1ccc(OCCSCc2nc3ccccc3[nH]2)cc1	-20
O=C(CC=NOCc1ccc([N+](=O)[O-])cc1)Nc1ccc(Br)cc1	-22.4
O=C(CN1CCSC1=NCc1ccccc1)c1ccc(Cl)c(Cl)c1	-25.1
COc1ccc(CNC(=O)CSc2nnc3c(n2)[nH]c2ccc(F)cc23)cc1	-29.7
CCCCn1c(CCNC(=O)c2ccc(F)cc2)nc2ccccc21	3.64
COc1cccc(NC(=O)CSc2nnc3c(n2)[nH]c2ccc(C)cc23)c1	49.7
CCC(=O)c1cn(CC(=O)Nc2cccc(C(F)(F)F)c2)c2ccccc12	-18.3
CC(C)(C)[C@H]1C=C(C(=O)NCc2nc3ccccc3[nH]2)O[C@@H](OCc2ccc(CO)cc2)C1	-20.5
O=C(Cn1cc(C(=O)C(=O)N2CCOCC2)c2ccccc21)NCC1CCCO1 (stereo not given)	-9.17
CCO[C@H]1OC(C(=O)NCc2nc3ccccc3[nH]2)=C[C@@H](c2ccc(Br)cc2)[C@@H]1CCCO	-15

SMILES	inhibition [%]
COc1ccccc1-n1c(SCC(=O)Nc2ccc(Cl)cc2)nc(O)c(Cc2ccccc2)c1=O	-31.6
COc1ccc(OCC(O)CNC(=O)Nc2ccc(Cl)cc2)cc1 (stereo not given)	-6.26
O=C(NCc1nc2ccccc2[nH]1)C1=C[C@H](c2csc3ccccc23)C[C@H](OCCCCO)O1	-9.21
Cc1cccc(NC(=O)C2CC(=O)n3c(nc4ccccc43)N2)c1 (stereo not given)	10.7
COc1cccc(NC(=O)C2CC(=O)n3c(nc4ccccc43)N2)c1 (stereo not given)	1.46
O=C(NNC(=O)c1cc(-c2ccc(Cl)c(Cl)c2)nc2ccccc12)Nc1ccccc1	-17.1
O=C(NCc1nc2ccccc2[nH]1)C1=C[C@H](C2CC2)C[C@H](OCc2ccc(CO)cc2)O1	7.99
CCO[C@@H]1OC(C(=O)NCc2nc3ccccc3[nH]2)=C[C@H](c2ccc(Br)cc2)[C@H]1CCCO	-4.89
O=C(NCc1nc2ccccc2[nH]1)C1=C[C@H](c2ccc(Br)cc2)C[C@H](OCCCCO)O1	-6.37
CC(=O)N(CCc1ccccc1)C1CC(=O)N(c2ccc(Cl)cc2)C1=O (stereo not given)	-19.9
O=C(NCc1nc2ccccc2[nH]1)C1=C[C@@H](c2ccc(Br)cc2)C[C@@H](OCc2ccc(CO)cc2)O1	-11.6
CCc1ccc2[nH]c3nc(SCC(=O)NCc4cccc(OC)c4)nnc3c2c1	-1.1
CC(C)(C)[C@@H]1C=C(C(=O)NCc2nc3ccccc3[nH]2)O[C@H](OCc2ccc(CO)cc2)C1	-10.6
Oc1c(Cl)cc(Cl)cc1CNc1nc2ccccc2[nH]1	-0.2
O=C(Cn1cc(C(=O)c2ccccc2)c2ccccc21)Nc1cccc(C(F)(F)F)c1	-2.29
Cc1cccc2[nH]c(C3CCCN(C(=O)c4cccc5cccnc45)C3)nc12 (stereo not given)	-4.24
O=C(NCCc1nc2ccccc2[nH]1)c1c(F)cccc1F	0.56
